Experimental data taken from ChEMBL document CHEMBL1134769, “Potent and selective nonpeptide inhibitors of caspases 3 and 7” (J Med Chem, 2001).

Key:
Caspase-4 = molecular target: T1, Caspase-4 (Homo sapiens, UniProt P49662); experiment: Inhibitory activity against caspase-4; conditions: read-out: Ki app
T1 sequence (P49662 whole entry): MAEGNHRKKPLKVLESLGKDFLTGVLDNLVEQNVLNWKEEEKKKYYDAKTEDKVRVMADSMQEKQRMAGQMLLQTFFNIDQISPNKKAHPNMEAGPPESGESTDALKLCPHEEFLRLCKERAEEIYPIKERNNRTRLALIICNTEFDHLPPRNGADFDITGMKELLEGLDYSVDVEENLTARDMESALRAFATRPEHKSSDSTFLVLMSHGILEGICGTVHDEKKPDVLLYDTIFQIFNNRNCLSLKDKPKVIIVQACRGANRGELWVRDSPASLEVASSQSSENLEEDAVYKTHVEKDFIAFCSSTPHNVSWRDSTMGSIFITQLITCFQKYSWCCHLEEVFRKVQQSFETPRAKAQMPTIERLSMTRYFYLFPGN
Summary of the method: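 Recombinant full-length human caspase 4, ~10 units/assay, in potassium acetate pH 5.8 with 1 mM EDTA, 10% sucrose, 0.1% CHAPS and 5 mM β-mercaptoethanol. Substrate 100 μM Ac-LEED-AMC. Read at 360/460 nm, 30 °C, 5% final DMSO. Single-dose screen (typically 5–50 μM), then IC50 curves for actives.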

Caspase-3 [1] = molecular target: T2, Caspase-3 (Homo sapiens, UniProt P42574); experiment: Inhibition of recombinant human caspase-3
T2 sequence (P42574 whole entry): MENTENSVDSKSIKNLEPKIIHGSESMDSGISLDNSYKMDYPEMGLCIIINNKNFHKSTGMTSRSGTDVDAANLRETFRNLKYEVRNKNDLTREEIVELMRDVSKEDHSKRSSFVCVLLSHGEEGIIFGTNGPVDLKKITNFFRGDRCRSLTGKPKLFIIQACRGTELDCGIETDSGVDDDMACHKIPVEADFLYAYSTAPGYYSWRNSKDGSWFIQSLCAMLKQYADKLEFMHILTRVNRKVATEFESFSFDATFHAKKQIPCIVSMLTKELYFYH

Caspase-9 = molecular target: T3, Caspase-9 (Homo sapiens, UniProt P55211); experiment: Inhibitory activity against Caspase-9; conditions: read-out: Ki app
T3 sequence (P55211 whole entry): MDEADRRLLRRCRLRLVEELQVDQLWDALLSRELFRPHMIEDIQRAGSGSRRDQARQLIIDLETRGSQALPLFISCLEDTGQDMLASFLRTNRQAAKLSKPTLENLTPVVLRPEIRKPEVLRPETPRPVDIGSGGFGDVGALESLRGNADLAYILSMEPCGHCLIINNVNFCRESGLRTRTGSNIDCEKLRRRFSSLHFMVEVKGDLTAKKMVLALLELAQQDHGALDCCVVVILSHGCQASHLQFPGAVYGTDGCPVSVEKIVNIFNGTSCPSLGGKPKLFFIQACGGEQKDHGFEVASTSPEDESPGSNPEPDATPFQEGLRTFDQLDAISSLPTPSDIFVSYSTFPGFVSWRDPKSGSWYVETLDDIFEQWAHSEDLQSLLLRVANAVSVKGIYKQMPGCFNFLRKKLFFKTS

C20/A4 = experiment: In vitro inhibition of Chondrocyte cell line C20/A4 apoptosis at 25 uM of compound; assay type: functional, Homo sapiens
Summary of the method: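 Immortalized human chondrocyte line C20/A4 seeded at 20 000 cells/well overnight, then exposed 24 h to 4 μg/mL camptothecin with or without compound. Floating and adherent cells combined and lysed 30 min at 4 °C, then clarified at 14000g. Mono- and oligonucleosome DNA fragments measured by cell death ELISA; result expressed as % inhibition of apoptosis.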

Caspase-3 [2] = molecular target: T2, Caspase-3; experiment: Inhibitory activity against caspase-3; conditions: read-out: Ki app
Summary of the method: (§1)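 Recombinant full-length human caspase 3 or 7, ~10 units/assay (1 unit = 1 pmol AMC/min). Substrate 10 μM Ac-DEVD-AMC. AMC fluorescence at 360/460 nm, 30 °C, with 5% final DMSO. Single-dose screen (typically 5–50 μM), then IC50 curves; repeated IC50s had CVs typically <30%.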

Caspase-2 = molecular target: T4, Caspase-2 (Homo sapiens, UniProt P42575); experiment: Inhibitory activity against caspase-2; conditions: read-out: Ki app
T4 sequence (P42575 whole entry): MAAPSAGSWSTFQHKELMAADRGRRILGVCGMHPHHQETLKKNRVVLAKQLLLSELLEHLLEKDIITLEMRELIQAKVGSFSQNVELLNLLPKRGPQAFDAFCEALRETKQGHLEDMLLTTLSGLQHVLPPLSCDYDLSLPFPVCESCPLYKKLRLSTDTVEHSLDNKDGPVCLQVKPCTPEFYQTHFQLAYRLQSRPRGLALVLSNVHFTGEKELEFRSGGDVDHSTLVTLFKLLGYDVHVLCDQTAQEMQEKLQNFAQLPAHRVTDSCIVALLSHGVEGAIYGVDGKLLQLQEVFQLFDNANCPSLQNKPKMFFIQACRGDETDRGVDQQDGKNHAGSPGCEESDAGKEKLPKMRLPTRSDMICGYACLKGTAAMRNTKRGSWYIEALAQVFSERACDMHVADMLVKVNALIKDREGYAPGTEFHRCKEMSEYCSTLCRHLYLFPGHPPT
Summary of the method: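 Recombinant full-length human caspase 2 (~10 units/assay) in 50 mM sodium acetate pH 6.2 with 10% glycerol, 0.25 mM EDTA and 5 mM β-mercaptoethanol. Substrate 25 μM Ac-VDVAD-AMC. Fluorescence at 360/460 nm, 30 °C, final DMSO 5%. Compounds screened at a single dose (typically 5–50 μM), then full IC50 curves where activity was seen.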

Caspase-7 = molecular target: T5, Caspase-7 (Homo sapiens, UniProt P55210); experiment: Inhibitory activity against Caspase-7; conditions: read-out: Ki app; summary of the method: as §1
T5 sequence (P55210 whole entry): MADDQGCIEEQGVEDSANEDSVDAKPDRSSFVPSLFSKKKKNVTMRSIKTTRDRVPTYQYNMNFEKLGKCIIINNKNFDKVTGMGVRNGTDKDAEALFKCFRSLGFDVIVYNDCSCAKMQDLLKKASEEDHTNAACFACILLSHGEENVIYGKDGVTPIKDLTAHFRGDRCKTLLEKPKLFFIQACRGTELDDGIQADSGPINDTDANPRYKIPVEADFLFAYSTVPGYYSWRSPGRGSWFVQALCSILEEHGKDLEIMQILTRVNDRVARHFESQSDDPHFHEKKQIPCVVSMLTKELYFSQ

Jurkat (Homo sapiens) [3] = experiment: In vitro inhibition of Jurkat cell apoptosis at 10 uM of compound
Jurkat (Homo sapiens) [4] = experiment: In vitro inhibition of Jurkat cell apoptosis at 50 uM of compound

Row | Ki (Caspase-4) [nM] | IC50 (Caspase-3 [1]) [nM] | Ki (Caspase-9) [nM] | Ki (Caspase-3 [2]) [nM] | Ki (Caspase-2) [nM] | Ki (Caspase-7) [nM] | Compound | Inhibition (C20/A4) [%] | Inhibition (Jurkat (Homo sapiens) [3]) [%] | Inhibition (Jurkat (Homo sapiens) [4]) [%]
1 | > 5000 | 2.5 | 120 | 1.2 | 4000 | 6 | O=C1C(=O)N(Cc2ccccc2)c2ccc(S(=O)(=O)N3CCC[C@H]3COc3ccccc3)cc21 | 84 | 27 | 47
2 | 30000 | 31 | 850 | 19 | 6500 | 47 | O=C1Nc2ccc(S(=O)(=O)N3CCC[C@H]3CNc3ccccc3)cc2C1=O | 96 | 8 | 61
3 | 33000 | 44 | 1200 | 15 | 4900 | 47 | O=C1Nc2ccc(S(=O)(=O)N3CCC[C@H]3COc3ccccc3)cc2C1=O | 83 | 51 | 82
4 | > 50000 | 5500 | > 50000 | 12000 | 11000 | 10000 | CN(CC1CCCN1S(=O)(=O)c1ccc2c(c1)C(=O)C(=O)N2)c1ccccc1 (stereo unspecified) |  |  | 
5 | > 25000 | 120 | 1100 | 60 | > 25000 | 170 | COC[C@@H]1CCCN1S(=O)(=O)c1ccc2c(c1)C(=O)C(=O)N2 |  | 22 | 54
